F508del corr = correctors of CFTR F508del function in bronchial epithelial cells; CFBE cells, YFP halide quenching; stimulated with forskolin plus potentiator P3; % fluorescence drop versus neutral controls; activity (quench increase), % at 7.58 µM; 350,000 compounds, 0.36% hits; AID 720511;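 active = mean added fluorescence quench of at least 8% versus neutral control, with both replicates also reaching 8%; inconclusive = only one of the mean or replicate conditions met; inactive = mean below 8% and not both replicates reaching 8%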;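 note: cells transiently co-express mutant CFTR-F508del with the halide-sensitive YFP; corrector assay measuring rescue of mutant channel to the surface after 24 h compound exposure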
FGF22 binding = binders of recombinant human FGF22 by thermal shift. Q9HCT0. SYPRO orange fluorescence; percent of sucrose octasulfate shift, DMSO zero. activity (Tm shift, normalised), % at 9.99 µM. 340,000 compounds, 1.5% hits;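 active = mean Tm shift, scaled 0 neutral to 100 positive control, at about 1.3% or above, every replicate too, limit read from the data; inconclusive = no clear call, values can overlap the other calls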
E-sel inducer = induces E-selectin expression in human endothelial cells; P16581; HUVEC E-selectin immunofluorescence imaging; normalized: neutral wells 0, TNF-alpha wells 100; activation, % at 7.58 µM; 260,000 compounds, 0.37% hits;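 active = mean E-selectin-positive cell signal at least 10% of the positive control, reached in at least 60% of replicates, without over 20% cell loss; inconclusive = no rule given, readout overlaps actives, possibly toxicity-flagged; inactive = the rest, including those meeting only one limit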
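Test system: HUVEC | Signal: Immunofluorescence imaging | Read-out: Percent E-selectin-positive cells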
ERAP1 inh = blocks human ERAP1 aminopeptidase activity; recombinant ERAP1, Leu-AMC fluorescence, 60 min; inhibition, % at 10.7 µM; 340,000 compounds, 0.15% hits; AID 652197;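 active = mean replicate inhibition of at least 30%, or all replicates individually reaching that 30% level; inactive = mean below 30% and not every replicate reaching it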;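 note: 0% = neutral control wells and 100% = L-leucinethiol positive control wells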
DENV2 CPE rescue = inhibitors of DENV2 cytopathic effect. CPE inhibition, % at 9.99 µM. 350,000 compounds, 1.7% hits. DENV2-infected cells, cytopathic effect rescue, plate reader; in the data active = CPE inhibition above about 20%, passing the limit was not always enough; inconclusive = no clear call, values can overlap the other calls; tested in BHK-21 cells;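 note: 0% = median of neutral control wells and 100% = median of positive control wells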
* marks the source's active call; other numbers are inactive results; ? = inconclusive; nt = no result shown; ! = a repeat was not active. A selection: hits, their analogues and other compounds. The true share with any hit is near 3.7%.

SMILES	F508del corr	FGF22 binding	E-sel inducer	ERAP1 inh	DENV2 CPE rescue
CO[C@H]1CN(C)C(=O)c2ccc(NC(=O)Nc3cc(F)ccc3F)cc2OC[C@H](C)N(C(=O)c2ccccn2)C[C@H]1C	1	0	0	-2	9
O=C(NC(O)C(=O)c1ccccc1)c1ccc(F)cc1 (configuration not stated)	5	0	41*	-4	2
O=c1cc(-c2ccc(O)c(O)c2)oc2cc(O)cc(O)c12	8.0*	1	0	5	6
COC(=O)C[C@@H]1CC[C@@H]2[C@H](COc3ccc(NC(=O)c4cscn4)cc3C(=O)N2C)O1	-2	0	0	2	9
C[C@H](CO)N1C[C@H](C)[C@H](CN(C)C(=O)c2ccncc2)OCc2ccccc2-c2ccccc2C1=O	-2	0	0	-7	?
CCOc1cc(/C=N/NC(=O)c2cccnc2)ccc1OCC(=O)N(C)C	-1	44*	nt	-4	-6
Cc1ccc(S(=O)(=O)N(C)C[C@H]2Oc3ncc(C#CC4(O)CCCC4)cc3C(=O)N([C@H](C)CO)C[C@H]2C)cc1	-1	0	0	1	21*
CN(CCC1CCCCO1)C(=O)CCc1nnc(CCc2ccccc2)o1 (configuration not stated)	-2	0	0	2	61*
O=C(Nc1ccc(Br)cc1F)C1CCN(c2nnc(-n3cccc3)s2)CC1	0	0	nt	-1	26*
O=c1[nH]c(CN2CCOCC2)nc2ccccc12	0	43*	2	1	-4
O=C(Nc1ccccc1)N1CCCCN2[C@H](C1)[C@H](c1ccc(-c3ccncc3)cc1)[C@@H]2CO	0	0	0	-1	-8
COc1ccc(NC(=O)N2CC[C@@H]3[C@H]2c2cc(Br)ccc2N(C)[C@@H]3CO)cc1	-1	0	0	0	-5
COc1ccc(CCNc2ncnc3sccc23)cc1OC	-1	0	-3	9	7
CCc1ccc(NC(=O)N(CCCN2CCOCC2)Cc2cccs2)cc1	-3	0	4	-3	34*
C/C=C/c1ccc(C2[C@H]3CNC[C@@H]2N3Cc2ccc(OC)cc2)cc1 (some centres not stated)	2	nt	0	1	1
Cc1ccc(C2Nc3ccccc3NC3=C2C(=O)OC(C)C3)cc1 (configuration not stated)	0	0	nt	0	-9
N#C[C@@H]1N[C@@H](CO)[C@H]1c1ccc(C#CC2CCCC2)cc1	0	0	0	2	21*
CCN(CC)S(=O)(=O)c1ccc(/C=C/C(=O)OCC(=O)Nc2ccc(C(N)=O)cc2)cc1	1	43*	nt	4	0
COc1cccc(NC(=O)Nc2ccc3c(c2)C(=O)N(C)[C@H]2CC[C@@H](CC(=O)NCCc4ccccc4)O[C@H]2CO3)c1	nt	0	0	2	1
C/C=C/c1ccc(C2[C@@H]3CN(C(=O)Nc4ccc(C(F)(F)F)cc4)C[C@H]2N3)cc1 (some centres not stated)	-4	0	0	nt	41*!
C[C@@H]1CN([C@H](C)CO)S(=O)(=O)c2ccc(-c3ccccc3F)cc2O[C@H]1CN(C)Cc1ccncc1	7	-1	0	-3	29*
CC(C)NC(=O)N(C)C[C@H]1OCCCC[C@@H](C)Oc2ccc(NS(C)(=O)=O)cc2C(=O)N([C@@H](C)CO)C[C@H]1C	-4	0	0	-3	3
COc1ccc(C(=O)NC(Cc2c[nH]c3ccccc23)C(=O)O)cc1 (configuration not stated)	1	0	0	-6	-2
Cc1c(C(=O)NN)nn(-c2ccc(F)cc2)c(=O)c1C#N	-4	0	1	-3	1
COc1cc(C(=O)NCCc2ccc3c(c2)OCO3)cc(OC)c1OC	-1	44*	1	-1	-1
SMILES	F508del corr	FGF22 binding	E-sel inducer	ERAP1 inh	DENV2 CPE rescue
CC(C)NC(=O)N(C)C[C@@H]1Oc2ccc(NC(=O)CCC(F)(F)F)cc2C(=O)N([C@@H](C)CO)C[C@@H]1C	0	0	1	-1	0
CC(C)Oc1ccc(C(=O)NN2C(=O)NC3(CCCCC3)C2=O)cc1	4	0	1	0	68*
O=C(Nc1ccc([N+](=O)[O-])cc1)Nc1ccc2c(c1)OCCO2	-3	0	nt	-1	-5
Cc1noc(C)c1NC(=O)Nc1ccc2c(c1)C(=O)N([C@H](C)CO)C[C@@H](C)[C@@H](CN(C)Cc1ccc(C(=O)Nc3ccccc3N)cc1)O2	-2	0	nt	2	0
CCc1nc(=O)c(-c2ccccc2)c(C)n1-c1ccccc1	-3	0	43*	-2	7
C[C@]12C=CC(=O)C=C1CC[C@@H]1C2[C@@H](O)C[C@@]2(C)C1CC[C@]2(O)C(=O)COC(=O)CCC(=O)O (some centres not stated)	8.2*	0	0	1	5
Cc1ccccc1-n1c(SCC(=O)NC2CCS(=O)(=O)C2)nc2ccccc2c1=O (configuration not stated)	-3	0	0	-1	4
C[C@H](CO)N1C[C@H](C)[C@H](CN(C)S(=O)(=O)c2ccc(Cl)cc2)OCCCC[C@H](C)Oc2ccc(NC(=O)CCCN(C)C)cc2C1=O	1	0	0	0	21*
CC(=O)Nc1ccc2c(c1)C(=O)N(C)[C@@H]1CC[C@@H](CC(=O)NCc3ccc(F)cc3)O[C@@H]1CO2	-3	0	0	4	-2
Nc1ccn([C@@H]2O[C@H](C(=O)NCC(F)(F)F)[C@@H](O)[C@H]2O)c(=O)n1	10*	0	4	nt	?
COc1ccc(NC(=O)Nc2ccc3c(c2)C(=O)N([C@@H](C)CO)C[C@H](C)[C@@H](CN(C)Cc2ccncc2)OCCCC[C@H](C)O3)cc1	-1	1	0	0	nt
COc1ccccc1N(C(=O)c1snc(C(N)=O)c1N)C(C(=O)NCc1ccccc1)c1ccc(C)o1 (configuration not stated)	-2	0	33*	-3	15
COc1ccccc1NC(=S)N/N=C/c1ccc(O)cc1	nt	1.5*	0	-3	-2
C=CCn1c(=O)/c(=C\c2ccccn2)s/c1=C(/C#N)C(=O)NCC1CCCO1 (configuration not stated)	nt	43*	nt	-4	9

Compound activity deposited in PubChem BioAssay by Broad Institute.
